Source: PubChem BioAssay
RORa inhibitor = RORA (human) inhibition; P35398; CHO-K1 Gal4-RORA LBD luciferase reporter, luminescence; inhibition, % at 10 µM; 65,000 compounds, 0.43% hits; AID 561;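 active = inhibition above the mean of all tested compounds plus 3 SD, cut at about 52% in these data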;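 note: 0% = RORA-transfected cells with DMSO and 100% = mock-transfected cells lacking RORA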
Target sequence (P35398 whole entry, looked up, the tested form may be a part): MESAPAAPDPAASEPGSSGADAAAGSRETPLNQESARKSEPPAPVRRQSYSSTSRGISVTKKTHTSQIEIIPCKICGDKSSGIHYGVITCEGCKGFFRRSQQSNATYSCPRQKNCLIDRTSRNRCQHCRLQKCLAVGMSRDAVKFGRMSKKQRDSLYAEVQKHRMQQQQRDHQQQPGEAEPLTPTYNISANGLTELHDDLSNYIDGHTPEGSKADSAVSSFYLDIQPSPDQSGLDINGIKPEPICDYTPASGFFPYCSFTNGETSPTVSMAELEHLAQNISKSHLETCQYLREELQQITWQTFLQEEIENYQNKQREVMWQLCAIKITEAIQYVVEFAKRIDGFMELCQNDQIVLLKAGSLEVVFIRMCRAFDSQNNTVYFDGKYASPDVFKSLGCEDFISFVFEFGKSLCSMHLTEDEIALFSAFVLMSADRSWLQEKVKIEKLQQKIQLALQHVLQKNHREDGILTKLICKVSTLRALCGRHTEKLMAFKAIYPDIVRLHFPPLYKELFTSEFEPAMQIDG
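Test system: CHO-K1 cells with Gal4-hRORA LBD fusion and pG5-luc reporter / Compound: single concentration per compound, 10 µM final / Schedule: 20 h compound treatment, 37 °C / Signal: luminescence from basal luciferase reporter expression / Read-out: % inhibition / Control set: mock-transfected cells as 100%, +RORA DMSO cells as 0% / Replicates: tested once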
* hit, by the source's call. Many of the other results were omitted from the sample, so hits are more common in it than they were.

SMILES | RORa inhibitor
O=C(CSc1nnnn1-c1ccccc1)Nc1nsc(-c2ccc(Cl)cc2)n1 | 71*
CCCCc1cc(O)c(CCCC)c(O)c1 | -50
O=C(c1cc2ccccc2o1)c1nc2c(n1O)CCCCC2 | -56
CCCN1C=CC(=C2C(=O)c3ccccc3C2=O)C=C1 | 91*
CC(NC(=O)Nc1nnc(C(F)(F)F)s1)(C(F)(F)F)C(F)(F)F | 94*
CC1CCCCC1NC(=O)CSc1nc2ccccc2c(=O)n1Cc1ccco1 (centres undefined) | 17
CCc1ccc(OCc2nc(-c3ccccn3)no2)c(Br)c1 | 10
Cc1c(-c2nc(N)nc(Nc3ccccc3)n2)oc2ccccc12 | -89
Cc1cc(NC(=O)c2noc3c2CCCCC3)no1 | -58
CC1(C)CC(=O)C=C(Nc2ccc(S(N)(=O)=O)cc2)C1 | 8
Cc1ccc(-c2noc(CCCC(=O)Nc3cccnc3)n2)cc1 | 53*
CC(C)CCNC(=O)NC(=O)COc1ccccc1C#N | 1
COc1cccc(-c2cc(C(F)(F)F)nc(NCc3ccco3)n2)c1 | 18
CCN1C=CC(=C2C(=O)c3ccccc3C2=O)C=C1 | 67*
Cc1ccc(S(=O)(=O)NCC(=O)OCN2C(=O)c3ccccc3C2=O)cc1 | 14
Cn1c(N2CCN(c3ccccn3)CC2)nc2c1c(=O)n(Cc1ccc(Cl)cc1)c(=O)n2C | -8
CCCc1cc(=O)[nH]c(Nc2ccc(OC)c(Cl)c2)n1 | 6
Cc1cc(N2CCCCC2)n2ncc(-c3ccc(Cl)cc3)c2n1 | -87
NCCCCCc1nnc(SCc2ccccc2Cl)o1 | 57*
O=C(c1cccnc1)N1CCN(C(=O)c2cccs2)CC1 | -1
COC(=O)c1ccc2ccn(CC(=O)NC(C)C)c2c1 | 10
CCCc1cc(=O)[nH]c(SCC(=O)Nc2cc3c(cc2C(C)=O)OCO3)n1 | 1
COCCOC(=O)c1[nH]c2c(c1C)C(=O)C(C(=O)OC)C(C)C2 (centres undefined) | -56
O=C(CSCc1cccc(F)c1)N1CCN(c2ccccc2)CC1 | -53
COc1cc(OC)cc(-c2nnc(SCC(=O)N(Cc3ccccc3)C(C)(C)C)o2)c1 | 13
SMILES | RORa inhibitor
CC(C)(C)c1ccc(-c2noc(CCC(N)=O)n2)cc1 | 88*
CCC(C)C(NC(=O)OC(C)(C)C)C(=O)NC(C(=O)N1CCCC1C(N)=O)C(C)CC (centres undefined) | 1
O=C(CSc1nnc(-c2ccccc2Cl)o1)N1CCCCC1 | -65
CCOc1ccc(-c2nc(CSCC(=O)NCCN3CCOCC3)c(C)o2)cc1 | 71*
O=C(NCc1ccco1)c1ccc2nc3sc4c(c3c(=O)n2c1)CCCC4 | 56*
CCn1c(-c2ccc(N(C)C)cc2)nc2ccccc21 | -88
COCc1nc(-c2ccc(-c3ccccc3)nc2OC)no1 | -72
c1ccc(-c2noc(-c3ccc4ccccc4c3)n2)nc1 | 92*
Nc1nc2ccccc2n1/N=C/c1ccc(Br)cc1 | -70
COC(=O)[C@@H](NC(=O)NC1CCCc2ccccc21)C(C)C (some centres undefined) | 27
Cc1ccccc1-n1c(=O)cc(N2CCN(C(=O)c3ccco3)CC2)[nH]c1=O | 3
CN(CC(=O)NCc1ccc(Cl)cc1)S(=O)(=O)c1cccc2nsnc12 | 2
O=C(Nc1ncnc2sc3c(c12)CCC3)c1ccco1 | 9
O=C(Cn1ccc2ccccc2c1=O)N1CCN(Cc2ccc3c(c2)OCO3)CC1 | -8
O=C1CCCN1CC(CN1CCOCC1)Sc1nc2ccccc2c(=O)n1-c1ccccc1 (centres undefined) | 17
Cc1ccc(-c2ccc(=O)n(CC(=O)Nc3cccc(C(=O)N4CCN(C)CC4)c3)n2)cc1 | 9
O=C(Cc1ccc2cccnc2c1)c1ccc(O)cc1O | -60
CCc1ccc(-c2nc(CN3CCCC(C(=O)NCCc4ccc(OC)c(OC)c4)C3)c(C)o2)cc1 (centres undefined) | -11
CCc1ccc(-c2cn3nc(C)c(C)nc3n2)cc1 | 86*
Cc1ccc2c(c1)c1ncnc(N3CCC4(CC3)OCCO4)c1n2C | -62
Cc1oc(-c2cccc(Cl)c2)nc1CN1CCC(C(=O)NCCCN2CCCC2=O)CC1 | -2
Cc1cc(C)n(-c2ccc3cccc(NS(C)(=O)=O)c3n2)n1 | 67*
Cc1ccc2[nH]c3c(N4CCCCCC4)ncnc3c2c1 | 78*
COC(=O)c1ccc(-c2ccc(CNCC(O)c3ccccc3)o2)cc1 (centres undefined) | -11
O=C(Cn1c(=O)sc2ccccc21)NCc1ccco1 | 6
SMILES | RORa inhibitor
CCCN1C(=O)c2ccc(C(=O)Nc3cc(C)on3)cc2C1=O | 9
O=C(c1cc(-c2cccs2)on1)N1CCCc2ccccc21 | -6
CC1CCN(C(=O)CSc2ccc3nnc(-c4ccccc4)n3n2)CC1 | 8
COC(=O)c1cccc(OC(N)=O)c1 | -3
CN(C)c1ccc(-c2nn3c(-c4ccccc4Cl)nnc3s2)cc1 | 12
O=C(Nc1ccon1)c1cccc(C(F)(F)F)c1 | 17
Cc1nc2c(c(=O)n1CC1CCCO1)c1nc3ccccc3nc1n2CC(C)C (centres undefined) | 18
COC(=O)c1ccccc1NC(=O)CN1CCC(NC(=O)c2ccccc2C)CC1 | -12
COc1cc(CSc2nnnn2-c2ccc(C)cc2)cc(OC)c1OC | 72*
COc1nc(C)ccc1-c1noc(-c2ccccn2)n1 | -61
O=C(CSc1nc2sc3c(c2c(=O)[nH]1)CCCC3)NCCO | 10
COc1ccc(CNC(=O)C2CSC(=O)C2)cc1 (centres undefined) | 11
CCOc1cccc(-c2nnc3n2N=C(c2cc(OC)ccc2OC)CS3)c1 | -61
CC(C)C1N=C2c3ccccc3N=C(SCC#N)N2C1=O (centres undefined) | 9
NC(=O)CC12CC3CC(C1)CC(CC(N)=O)(C3)C2 | 7
Cc1cccn2c(=O)c3cc(C(=O)N4CCN(c5ccccc5)CC4)n(C)c3nc12 | 9
Cn1c(NC(=O)C2c3ccccc3Oc3ccccc32)cc(=O)n(C)c1=O | -19
Cc1cc(-c2nnco2)c(C)n1-c1ccccc1 | -13
COc1ccc(N(C(=O)Cn2nnc3ccccc32)C(C(=O)NCc2ccco2)c2ccc(C)o2)cc1 (centres undefined) | 20
O=C(CSc1nnc(COc2ccc(F)cc2)o1)N1c2ccccc2CCc2ccccc21 | -18
Cc1cccc(NC(=O)CSc2nnc(-c3ccc(S(=O)(=O)N4CCOCC4)cc3)n2C)c1 | 17
Cc1cc(N2CCN(c3nc4ccccc4s3)CC2)n2ncnc2n1 | 75*
CC(NC(=O)COc1cc(=O)n(C)c2ccccc12)c1ccc2c(c1)OCCO2 (centres undefined) | -24
O=C(CSc1nnc(-c2cccnc2)n1-c1ccccc1)Nc1ccc2c(c1)OCO2 | -10
Nc1ccc2oc(-c3cc(Br)ccc3Cl)nc2c1 | 58*
SMILES | RORa inhibitor
O=C(Nc1nc2cc3c(cc2s1)OCO3)C1=COCCO1 | 68*
CCN(CC)C(=O)N1CCC(NC(=O)c2ccccc2)CC1 | -3
COCc1nc(-c2ccc(-c3ccc(OC)cc3)nc2OC)no1 | -49
O=C(CSc1nnc(Cn2nnc3ccccc32)o1)N(Cc1ccc(F)cc1)c1ccccc1 | 71*
O=C(O)c1cccc(S(=O)(=O)N2CCSCC2)c1 | 3
CCOC(=O)N1CCN(C(=O)Nc2sc3nc4n(c(=O)c3c2C)CCC(C)CC4)CC1 (centres undefined) | -24
